# PfM18AAP inh-1 – PfM18AAP enzyme inhibition. actives 1.2% (n = 290,000). inhibition, % at 7.35 µM. recombinant PfM18AAP, H-Glu-NHMec fluorogenic cleavage;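 active = inhibition above the campaign mean inhibition over all tested compounds plus 3 SD, cut at about 28% in these data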;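 note: 0% = plate median of test compound wells and 100% = 2 mM ZnCl2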
# PfG6PD inh – PfG6PD (Plasmodium falciparum) enzyme inhibition; PfGluPho enzyme, NADPH resazurin-diaphorase fluorescence; AID 504690; inhibition, % at 20 µM; actives 0.78% (n = 350,000);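 active = inhibition reaching at least a set limit at 20 µM in the primary screen, cut at about 59% in these data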;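 note: 0% = DMSO wells with substrate and 100% = DMSO wells lacking glucose-6-phosphate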
# Neddylation inh – blocks human cullin neddylation | P61081+Q13564 | AID 651699 | inhibition, % at 25 µM | actives 0.58% (n = 360,000) | TR-FRET cullin neddylation, biochemical; in the data active = inhibition above about 36%
# HKDC1 inh – inhibitors of human hexokinase HKDC1 | AID 493160 | inhibition, % at 20 µM | recombinant HKDC1, G6PDH/diaphorase resazurin coupled fluorescence | Q2TB90 | actives 0.16% (n = 340,000);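 active = inhibition above about 35% when tested at 20 µM, limit read from the data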;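 note: plate controls were DMSO wells with enzyme for no effect and DMSO wells lacking enzyme for full effect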
# Target sequence (Q2TB90 whole entry, looked up): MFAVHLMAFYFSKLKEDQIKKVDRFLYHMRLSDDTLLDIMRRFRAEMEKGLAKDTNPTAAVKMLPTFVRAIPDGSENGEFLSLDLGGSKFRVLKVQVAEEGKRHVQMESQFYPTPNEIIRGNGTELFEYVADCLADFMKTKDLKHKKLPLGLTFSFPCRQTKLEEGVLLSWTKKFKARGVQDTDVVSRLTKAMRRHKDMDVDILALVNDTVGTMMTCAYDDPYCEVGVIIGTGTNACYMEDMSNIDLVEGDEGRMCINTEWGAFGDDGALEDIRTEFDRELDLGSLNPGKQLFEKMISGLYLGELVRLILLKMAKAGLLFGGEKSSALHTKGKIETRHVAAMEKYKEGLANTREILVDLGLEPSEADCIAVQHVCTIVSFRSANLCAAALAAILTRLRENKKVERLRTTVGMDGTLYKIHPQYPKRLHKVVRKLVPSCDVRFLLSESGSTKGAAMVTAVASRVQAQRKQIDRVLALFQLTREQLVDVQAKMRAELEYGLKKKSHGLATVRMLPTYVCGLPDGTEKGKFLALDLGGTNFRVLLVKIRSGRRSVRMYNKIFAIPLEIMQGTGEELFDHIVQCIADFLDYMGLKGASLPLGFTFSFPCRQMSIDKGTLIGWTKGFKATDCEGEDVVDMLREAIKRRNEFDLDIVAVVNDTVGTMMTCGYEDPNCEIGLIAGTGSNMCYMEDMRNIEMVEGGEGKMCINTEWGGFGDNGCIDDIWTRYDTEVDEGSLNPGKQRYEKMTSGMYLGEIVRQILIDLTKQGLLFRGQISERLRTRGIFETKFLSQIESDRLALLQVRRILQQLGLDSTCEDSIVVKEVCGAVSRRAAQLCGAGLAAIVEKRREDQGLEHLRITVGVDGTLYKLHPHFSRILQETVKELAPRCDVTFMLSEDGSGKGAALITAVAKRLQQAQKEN
#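 Test system: Recombinant HKDC1 (HK5) hexokinase enzyme, produced in-house | Input: HKDC1 at 5 µg/mL | Buffer or medium: Tris pH 8.0 buffer with MgCl2, Tween-20, BSA, BME | Schedule: 90 min reaction incubation at room temperature, dark | Technique: Resazurin-to-resorufin fluorescence via G6PDH and diaphorase coupling, 525/613 nm | Controls: DMSO wells with and without enzyme mix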
# PfM18AAP inh-2 – PfM18AAP inhibition, confirmation. shares compounds with PfM18AAP inh-1. recombinant PfM18AAP, H-Glu-NHMec fluorogenic cleavage. inhibition, % at 7.35 µM. actives 28% (n = 2,400);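 active = mean inhibition over replicate wells above the hit cutoff set for the earlier primary screen, cut at about 29% in these data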;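 note: 0% = median of test compound wells and 100% = 2 mM ZnCl2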
# CTSL1 confirm – counter-screen for PFM18AAP inhibitors: confirmation of human cathepsin L inhibitors | shares compounds with PfM18AAP inh-1 | purified cathepsin L1, Z-Leu-Arg-MCA fluorescence | inhibition, % at 5.96 µM | 2,400 tested, under 10 active | AID 2178;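 active = average inhibition across replicates above the hit cutoff set in the earlier primary screen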;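 note: 0% = median of test compound wells and 100% = Z-Phe-Ala-diazomethylketone 1 µM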
# HKDC1 act conf – HKDC1 (human) activation, single-dose confirmed; AID 504708; recombinant HKDC1, G6PDH/diaphorase resazurin fluorescence; active compounds read low; inhibition, % at 20 µM; actives 14% (n = 740); shares compounds with HKDC1 inh;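 active = inhibition at or below a set negative limit, negative inhibition meaning the enzyme was activated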
# Neddyl conf – confirmation of human cullin neddylation inhibitors | calls only at 25 µM | actives 13% (n = 1,800) | TR-FRET cullin neddylation biochemical assay | shares compounds with Neddylation inh; in the data active = inhibition above about 40%;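 note: neddylation substrate is the cullin 1 ring ligase complex with SKP2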
# The depositor's hits bear a star; i = inactive; . = not tested or not shown. Shown are actives, neighbours in structure and some others; about 2.2% of the full set was active somewhere.
SMILES,PfM18AAP inh-1,PfG6PD inh,Neddylation inh,HKDC1 inh,HKDC1 act conf,others
O=S(=O)(NC1c2cccc3cccc(c23)C1N1CCN(CCO)CC1)c1ccccc1 (stereo unspecified),6.7,-60.6,-10.0,-66.1,-118.1*,
C[C@H]1CN([C@@H](C)CO)C(=O)CCCn2nncc2CO[C@H]1CN(C)C(=O)c1ccccc1,.,-8.4,-5.3,.,.,
COc1ccc(-n2cc(-c3ccc(Br)cc3)[nH]c2=S)cc1,13.8,13.1,-26.2,-6.5,.,
CCCc1nc2oc3c(NCC4CCCO4)ncnc3c2c2c1COC(C)(C)C2 (stereo unspecified),-11.6,41.7,.,35.4*,28.9,
NC(CSC(c1ccccc1)(c1ccccc1)c1cccc2ccccc12)C(=O)O (stereo unspecified),.,49.0,-2.9,35.4*,2.9,
COc1cc(NC(=O)c2cnc(N)s2)cc(C(=O)Nc2cccc(C(F)(F)F)c2)c1,.,35.3,-66.1,59.2*,41.2,
CCOC(=O)C1CCCN(C(=O)c2cc3cc4ccc(OC)cc4nc3o2)C1 (stereo unspecified),-1.7,3.8,.,5.2,.,
CC1CCCCN1C(=O)CCNC(=O)Cn1cnc2ccccc2c1=O (stereo unspecified),-12.6,13.9,10.7,-7.3,.,
CC(=O)N1CCC(C(=O)N2c3ccccc3N=C(c3ccc4c(c3)OCO4)C2C(=O)NCc2ccccc2)CC1 (stereo unspecified),.,.,5.3,.,.,
COc1ccc(-c2cc3ccccc3[nH]2)cc1,6.9,16.2,23.6,38.5*,30.6,
O=S(=O)(NC1c2cccc3cccc(c23)C1N1CCNCC1)c1ccccc1 (stereo unspecified),-7.8,-42.1,-17.8,-55.8,-94.7*,
CCCCCC/C=N/Nc1nnc(Cc2ccc(OC)c(OC)c2)c(=O)[nH]1,8.7,-16.4,-1.1,4.7,.,
O=C(CSc1nc(-c2ccc(F)cc2)nc2c1Cc1ccccc1O2)Nc1ccc(C(=O)O)cc1,-8.1,-24.5,-151.9,44.0*,-27.3,
COc1ccc(CNC(=O)C2CCN(S(=O)(=O)c3ccc4c(c3)CC(C)N4C(C)=O)CC2)cc1 (stereo unspecified),-0.5,0.1,-0.6,-2.0,.,
N#CC(C#N)=c1ccc2c(c1)N1C3=C(CCCC3)CC3CCCCC31N=2 (stereo unspecified),-6.4,45.6,3.0,38.8*,-9.2,
CCOc1ccc(S(=O)(=O)c2c[nH]c3ccccc3c2=O)cc1,-2.0,-17.3,-54.4,0.2,.,
CCOC(=O)c1c(C)[nH]c(C2=NNC(=Nc3ccc(OCC)cc3)SC2)c1C,-10.9,20.5,10.9,-136.6,-122.3*,
O=C(Nc1cccc(-c2nc3ccccc3[nH]2)c1)c1cccc(NC(=O)c2ccco2)c1,-1.4,0.0,.,6.4,.,
Cc1nc(Cl)cc(N/N=C/c2ccc(O)cc2)n1,3.7,-0.7,-2.4,2.8,.,
CC(=NNC(=S)SCc1ccccc1)c1ccccn1,.,-5.8,2.8,-46.5,-28.3*,
CCOC(=O)c1c(C)[nH]c(C2=NNC(=Nc3ccccc3OC)SC2)c1C,-0.8,5.5,7.1,-164.6,-86.4*,
CCCCNC(=O)c1sc(=S)n2c1[nH]c(=O)c1ccc(C(=O)NCCc3ccc(OC)c(OC)c3)cc12,6.7,46.2,-4.9,47.9*,49.8,
COc1cccc(/C=N/NC(=O)c2cccc3ccccc23)c1,2.7,12.0,-7.8,-1.0,.,
Cc1cc(C)n(-c2ccc(NC(=O)C3CCN(Cc4cc(C)c(C)o4)CC3)cc2)n1,-7.1,-0.1,5.5,41.0*,-23.3,
O=C(O)c1ccc(N=Cc2c(O)ccc3ccccc23)cc1,3.2,35.6,-3.0,33.4,43.0,
SMILES,PfM18AAP inh-1,PfG6PD inh,Neddylation inh,HKDC1 inh,HKDC1 act conf,others
COCCSc1ccccc1C(=O)Nc1ccc(S(=O)(=O)N2CCOCC2)cc1,-8.2,-1.3,-0.4,1.9,.,
N#C/C(=C(/O)CCl)c1nc2c(s1)CCc1ccccc1-2,-5.9,41.2,1.6,43.5*,46.1,
Cc1ccc(NC(=O)CN2C(=O)S/C(=C\c3ccc(-c4cccc(C(=O)O)c4C)o3)C2=O)cc1C,-1.7,-12.8,33.5,32.6,-25.5,
O=C1OC(c2ccccc2)=N/C1=C/c1cccc(OC(=O)c2cccs2)c1,-9.1,-16.5,0.4,39.4*,-8.8,
Cc1ccc(-n2[nH]c3c4c(ccc3c2=O)C(=O)c2ccccc2C4=O)cc1,-6.8,-2.1,-11.2,-7.0,.,
COC(=O)Cn1ccc2cc(S(=O)(=O)N3CCCCC3)ccc21,1.2,-18.0,16.9,0.6,.,
COc1ccc(OC)c(NS(=O)(=O)c2ccc(-c3coc(C)n3)cc2)c1,1.0,-4.4,-7.6,-3.4,.,
CCCCc1nc(SCC(=O)Nc2nnc(CCCC)s2)n[nH]1,2.0,-24.3,0.2,4.3,.,
c1ccc(C2=Nn3c(Cn4nnc5ccccc54)nnc3SC2)cc1,8.9,25.8,-14.7,-0.6,.,
NC(=O)C[C@H](N)c1cn([C@@H](CC(N)=O)C(=O)N2CCNCC2)nn1,.,8.9,-1.6,-2.1,.,
COc1ccc(C(=O)NC(=S)NNC(=O)c2ccc(C)cc2)cc1,.,-17.3,.,-9.0,.,
COc1ccc(/C(C)=N\Nc2nc(-c3ccccc3)cc(=O)[nH]2)cc1,40.4*,-5.4,46.2*,-10.2,.,PfM18AAP inh-2=-30.5;CTSL1 confirm=5.5;Neddyl conf=i
O=C(Nc1ccc2nc(-c3cccnc3)[nH]c2c1)C12CC3CC(CC(C3)C1)C2,7.4,24.6,.,4.8,.,
O=C(CNC(=O)c1cccs1)OCC(=O)c1ccccc1,-0.2,-6.8,8.4,4.3,.,
Cc1ccc(C(=O)ONc2ccc(N=NC(=O)c3ccccc3O)cc2)cc1,-14.2,-29.8,-32.4,65.0*,-2.1,
COc1ccccc1COc1ccc2c(C)c(CC(=O)O)c(=O)oc2c1C,-4.1,-13.5,35.9,-8.7,.,
CCc1ccccc1OCc1nc2ccc(S(=O)(=O)N3CCOCC3)cc2[nH]1,6.1,10.8,16.7,0.2,.,
CSc1nsc(SC)c1-c1ccc(Cl)cc1,.,-8.8,-2.0,.,.,
CCN(CC(=O)Nc1ccc(NC(C)=O)cc1)C(=O)c1cc(S(=O)(=O)N2CCCCCC2)ccc1OC,.,1.8,8.8,-2.0,.,
COc1ccc(Cn2nnnc2CN(Cc2cc3cc(C)ccc3[nH]c2=O)C2CCCC2)cc1,7.4,17.4,12.9,-3.3,.,
O=c1oc2ccccc2cc1-c1nnc(NCc2ccco2)s1,38.1*,28.6,50.2*,0.9,.,PfM18AAP inh-2=-37.6;CTSL1 confirm=3.9;Neddyl conf=i
CCOC(=O)c1ccc(NC(=O)CSc2n[nH]c(-c3ccncc3)n2)cc1,12.5,22.7,9.9,39.6*,50.3,
COCCC(=O)N1CCCC(C(=O)c2ccc3c4c(cccc24)CC3)C1 (stereo unspecified),0.1,-5.1,29.2,-6.3,.,
Nc1ncnc2[nH]c(=S)[nH]c12,.,28.9,17.8,-9.8,.,
c1ccc(CCn2cccc2)nc1,.,6.7,-3.0,-5.2,.,
CC(=NNC(=S)Nc1cccc(Cl)c1)c1ccccn1,.,35.3,2.3,-46.4,-63.5*,
